Measurements published in ChEMBL document CHEMBL2424522, “Demonic axe-like conjugated alkynes in combating microbes” (2013).
≈ marks a conversion by molar mass, not a printed value.

Key:
Type in all cases: functional
[1] = system: Diutina rugosa; test: Antifungal activity against Candida rugosa NCIM 3462 at 50 ug/ml after 48 hrs by agar well diffusion method; conditions: NCIM 3462, 48 h, read-out: IZ
Procedure, shortened: (§1)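 Test samples and DMSO controls incubated at 27 °C for 48 h. Inhibition zone diameter measured in mm. Three to four replicates per treatment.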

[2] = system: Saccharomyces cerevisiae; test: Antifungal activity against Saccharomyces cerevisiae MTCC 36 at 100 ug/ml after 48 hrs by agar well diffusion method; conditions: MTCC 36, 48 h, read-out: IZ; procedure, shortened: as §1
[3] = system: Candida albicans; test: Antifungal activity against Candida albicans MTCC 227 at 50 ug/ml after 48 hrs by agar well diffusion method; conditions: MTCC 227, 48 h, read-out: IZ; procedure, shortened: as §1
[4] = system: Escherichia coli; test: Antibacterial activity against Escherichia coli MTCC 443 by broth dilution method
Procedure, shortened: (§2)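 Broth dilution per NCCL standards; all phosphorus ylides and conjugated alkynes tested in vitro.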

[5] = system: Candida albicans; test: Antifungal activity against Candida albicans MTCC 227 at 100 ug/ml after 48 hrs by agar well diffusion method; conditions: MTCC 227, 48 h, read-out: IZ; procedure, shortened: as §1
[6] = system: Bacillus subtilis; test: Antibacterial activity against Bacillus subtilis MTCC 441 by broth dilution method; procedure, shortened: as §2
[7] = system: Aspergillus flavus; test: Antifungal activity against Aspergillus flavus MTCC 277 at 50 ug/ml after 48 hrs by agar well diffusion method; conditions: MTCC 277, 48 h, read-out: IZ; procedure, shortened: as §1
[8] = system: Pseudomonas aeruginosa; test: Antibacterial activity against Pseudomonas aeruginosa MTCC 741 by broth dilution method; procedure, shortened: as §2
[9] = system: Staphylococcus aureus; test: Antibacterial activity against Staphylococcus aureus MTCC 96 by broth dilution method; procedure, shortened: as §2
[10] = system: Staphylococcus epidermidis; test: Antibacterial activity against Staphylococcus epidermidis MTCC 435 by broth dilution method; procedure, shortened: as §2
[11] = system: Diutina rugosa; test: Antifungal activity against Candida rugosa NCIM 3462 at 100 ug/ml after 48 hrs by agar well diffusion method; conditions: NCIM 3462, 48 h, read-out: IZ; procedure, shortened: as §1
[12] = system: Saccharomyces cerevisiae; test: Antifungal activity against Saccharomyces cerevisiae MTCC 36 at 50 ug/ml after 48 hrs by agar well diffusion method; conditions: MTCC 36, 48 h, read-out: IZ; procedure, shortened: as §1
[13] = system: Aspergillus niger; test: Antifungal activity against Aspergillus niger MTCC 344 at 100 ug/ml after 48 hrs by agar well diffusion method; conditions: MTCC 344, 48 h, read-out: IZ; procedure, shortened: as §1
[14] = system: Klebsiella pneumoniae; test: Antibacterial activity against Klebsiella pneumoniae MTCC 618 by broth dilution method; procedure, shortened: as §2
[15] = system: Aspergillus flavus; test: Antifungal activity against Aspergillus flavus MTCC 277 at 100 ug/ml after 48 hrs by agar well diffusion method; conditions: MTCC 277, 48 h, read-out: IZ; procedure, shortened: as §1
[16] = system: Aspergillus niger; test: Antifungal activity against Aspergillus niger MTCC 344 at 50 ug/ml after 48 hrs by agar well diffusion method; conditions: MTCC 344, 48 h, read-out: IZ; procedure, shortened: as §1

Structure (SMILES) | MIC [4] [mg/L] | MIC [6] [mg/L] | MIC [8] [mg/L] | MIC [9] [mg/L] | MIC [10] [mg/L] | MIC [14] [mg/L] | zone of inhibition at 50 µg/mL [1] [mm] | zone of inhibition at 100 µg/mL [2] [mm] | zone of inhibition at 50 µg/mL [3] [mm] | zone of inhibition at 100 µg/mL [5] [mm] | zone of inhibition at 50 µg/mL [7] [mm] | zone of inhibition at 100 µg/mL [11] [mm] | zone of inhibition at 50 µg/mL [12] [mm] | zone of inhibition at 100 µg/mL [13] [mm] | zone of inhibition at 100 µg/mL [15] [mm] | zone of inhibition at 50 µg/mL [16] [mm]
N#CC(C(=O)c1ccc(Cl)nc1)=P(c1ccccc1)(c1ccccc1)c1ccccc1 | > 150 | > 150 | > 150 | > 150 | > 150 | > 150 |  | 0 |  | 0 |  | 0 |  | 0 | 0 | 
N#CC(C(=O)c1cccnc1Cl)=P(c1ccccc1)(c1ccccc1)c1ccccc1 | > 150 | > 150 | > 150 | > 150 | > 150 | > 150 |  | 0 |  | 0 |  | 0 |  | 0 | 0 | 
CC(C)OC(=O)C(C(=O)c1ccc(Cl)nc1)=P(c1ccccc1)(c1ccccc1)c1ccccc1 | > 150 | > 150 | > 150 | > 150 | > 150 | > 150 |  | 0 |  | 0 |  | 0 |  | 0 | 0 | 
N#CC(C(=O)c1cc(F)c(Cl)nc1Cl)=P(c1ccccc1)(c1ccccc1)c1ccccc1 | > 150 | > 150 | > 150 | > 150 | > 150 | > 150 |  | 0 |  | 0 |  | 0 |  | 0 | 0 | 
Cc1ccccc1C(=O)C(C#N)=P(c1ccccc1)(c1ccccc1)c1ccccc1 | > 150 | > 150 | > 150 | > 150 | > 150 | > 150 |  | 0 |  | 0 |  | 0 |  | 0 | 0 | 
CC(C)OC(=O)C(C(=O)c1cc(F)c(Cl)nc1Cl)=P(c1ccccc1)(c1ccccc1)c1ccccc1 | > 150 | > 150 | > 150 | > 150 | > 150 | > 150 |  | 0 |  | 0 |  | 0 |  | 0 | 0 | 
CC(C)OC(=O)C(C(=O)c1ccco1)=P(c1ccccc1)(c1ccccc1)c1ccccc1 | > 150 | > 150 | > 150 | > 150 | > 150 | > 150 |  | 0 |  | 0 |  | 0 |  | 0 | 0 | 
N#CC(C(=O)c1ccco1)=P(c1ccccc1)(c1ccccc1)c1ccccc1 | > 150 | > 150 | > 150 | > 150 | > 150 | > 150 |  | 0 |  | 0 |  | 0 |  | 0 | 0 | 
C[C@@H]1[C@H](O)[C@@H](C)/C=C/C=C/C=C/C=C/C=C/C=C/C=C/[C@H](O[C@@H]2O[C@H](C)[C@@H](O)[C@H](N)[C@@H]2O)C[C@@H]2O[C@](O)(C[C@@H](O)C[C@@H](O)[C@H](O)CC[C@@H](O)C[C@@H](O)CC(=O)O[C@H]1C)C[C@H](O)[C@H]2C(=O)O [AMPHOTERICIN B] |  |  |  |  |  |  | 21 |  | 23.5 |  | 25 |  | 22 |  |  | 25
CN[C@@H]1[C@H](O[C@H]2[C@H](O[C@H]3[C@H](O)[C@@H](O)[C@H](N=C(N)N)[C@@H](O)[C@@H]3N=C(N)N)O[C@@H](C)[C@]2(O)C=O)O[C@@H](CO)[C@H](O)[C@H]1O [STREPTOMYCIN] | 6.25 (≈ 10.7 µM) | 6.25 (≈ 10.7 µM) | 1.56 (≈ 2.69 µM) | 6.25 (≈ 10.7 µM) | 3.12 (≈ 5.37 µM) | 3.12 (≈ 5.37 µM) |  |  |  |  |  |  |  |  |  | 

More lines, main results first:

MIC [4] [mg/L] | MIC [6] [mg/L] | MIC [8] [mg/L] | MIC [9] [mg/L] | MIC [10] [mg/L] | MIC [14] [mg/L] | Structure (SMILES) | zone of inhibition at 50 µg/mL [1] [mm] | zone of inhibition at 100 µg/mL [2] [mm] | zone of inhibition at 50 µg/mL [3] [mm] | zone of inhibition at 100 µg/mL [5] [mm] | zone of inhibition at 50 µg/mL [7] [mm] | zone of inhibition at 100 µg/mL [11] [mm] | zone of inhibition at 50 µg/mL [12] [mm] | zone of inhibition at 100 µg/mL [13] [mm] | zone of inhibition at 100 µg/mL [15] [mm] | zone of inhibition at 50 µg/mL [16] [mm]
> 150 | > 150 | > 150 | > 150 | > 150 | > 150 | CCOC(=O)C#Cc1ccccc1C | 0 | 0 | 0 | 0 | 0 | 0 | 0 | 0 | 0 | 0
> 150 | > 150 | > 150 | > 150 | > 150 | > 150 | CCOC(=O)C#CC(C)(C)C | 0 | 0 | 0 | 0 | 0 | 0 | 0 | 0 | 0 | 0
> 150 | > 150 | > 150 | > 150 | > 150 | > 150 | CCOC(=O)C(C(=O)c1ccc(Cl)nc1)=P(c1ccccc1)(c1ccccc1)c1ccccc1 |  | 0 |  | 0 |  | 0 |  | 0 | 0 | 
> 150 | > 150 | > 150 | > 150 | > 150 | > 150 | CCOC(=O)C(C(=O)c1ccccc1C)=P(c1ccccc1)(c1ccccc1)c1ccccc1 |  | 0 |  | 0 |  | 0 |  | 0 | 0 | 
> 150 | > 150 | > 150 | > 150 | > 150 | > 150 | CCOC(=O)C(C(=O)C(C)(C)C)=P(c1ccccc1)(c1ccccc1)c1ccccc1 |  | 0 |  | 0 |  | 0 |  | 0 | 0 | 
> 150 | > 150 | > 150 | > 150 | > 150 | > 150 | CCOC(=O)C(C(=O)c1cccnc1Cl)=P(c1ccccc1)(c1ccccc1)c1ccccc1 |  | 0 |  | 0 |  | 0 |  | 0 | 0 | 
> 150 | > 150 | > 150 | > 150 | > 150 | > 150 | CCOC(=O)C(C(=O)c1cc(F)c(Cl)nc1Cl)=P(c1ccccc1)(c1ccccc1)c1ccccc1 |  | 0 |  | 0 |  | 0 |  | 0 | 0 | 
> 150 | > 150 | > 150 | > 150 | > 150 | > 150 | CCOC(=O)C(C(=O)c1ccco1)=P(c1ccccc1)(c1ccccc1)c1ccccc1 |  | 0 |  | 0 |  | 0 |  | 0 | 0 | 
> 150 | > 150 | > 150 | > 150 | > 150 | > 150 | CC(C)(C)C(=O)C(C#N)=P(c1ccccc1)(c1ccccc1)c1ccccc1 |  | 0 |  | 0 |  | 0 |  | 0 | 0 | 
> 150 | > 150 | > 150 | > 150 | > 150 | > 150 | CC(C)OC(=O)C(C(=O)C(C)(C)C)=P(c1ccccc1)(c1ccccc1)c1ccccc1 |  | 0 |  | 0 |  | 0 |  | 0 | 0 | 
12.5 (≈ 37.4 µM) | 1.56 (≈ 4.67 µM) | 12.5 (≈ 37.4 µM) | 1.56 (≈ 4.67 µM) | 3.12 (≈ 9.35 µM) | 6.25 (≈ 18.7 µM) | CC1(C)S[C@@H]2[C@H](NC(=O)Cc3ccccc3)C(=O)N2[C@H]1C(=O)O [PENICILLIN G] |  |  |  |  |  |  |  |  |  | 
